Source: PubChem (Broad Institute)
PDI turbidity: inhibitors of human PDI, primary screen, biochemical, turbidity, single point, plate reader | Protein disulfide-isomerase (Homo sapiens), P07237 | PDI insulin aggregation turbidity, A650, 90 min | inhibition, % at 10 µM | 350,000 tested, 0.052% active | AID 588391, 2011;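 active = mean inhibition across replicates of 30% or more, whatever share of single replicates reach that level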
S100A4 inh HTS: inhibitors of S100A4-myosin IIA peptide binding, primary screen, biochemical, fluorescence polarization, TAMRA-MyoIIA peptide | inhibition, % at 10.7 µM | 360,000 tested, 0.14% active | AID 652163, 2013;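 active = mean inhibition of at least 70% across replicates, with every replicate also reaching that level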
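Material: human S100A4 monomer with TAMRA-labelled myosin IIA peptide; buffer or medium: HEPES pH 7.2 with CaCl2, KCl, NaCl, DTT, Triton; compound dosing: one concentration per compound; schedule: 5 min incubation before reading; benchmarks: neutral control DMSO, positive control TFP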
FGF22 binding: binders of human FGF22 protein, primary screen, FGF22 synaptogenesis inhibitor project, biophysical, thermal shift, single point; AID 651658, 2012; activity (Tm shift, normalised), % at 9.99 µM; 340,000 tested, 1.5% active; Fibroblast growth factor 22 (Homo sapiens), Q9HCT0; recombinant FGF22 thermal shift, SYPRO orange fluorescence; percent of sucrose octasulfate shift, DMSO zero;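 active = mean Tm shift, scaled 0 neutral to 100 positive control, at about 1.3% or above, every replicate too, limit read from the data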
Target sequence (Q9HCT0 whole entry, looked up): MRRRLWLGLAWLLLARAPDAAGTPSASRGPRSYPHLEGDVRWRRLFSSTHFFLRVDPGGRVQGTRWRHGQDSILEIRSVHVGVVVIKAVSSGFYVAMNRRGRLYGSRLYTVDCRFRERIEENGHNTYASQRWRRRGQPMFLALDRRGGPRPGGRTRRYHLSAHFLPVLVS
ERp5 inh: inhibitors of ERp5-driven insulin aggregation, primary screen, biochemical, turbidity, absorbance 650 nm, single point. Protein disulfide-isomerase A6 (Homo sapiens), Q15084. 90 min. inhibition, % at 9.99 µM. 350,000 tested, 0.05% active. AID 651711, 2012;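 active = mean replicate inhibition above about 25%, with every replicate also reaching it, limit read from the data, passing the limit was not always enough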
Target sequence (Q15084 whole entry, looked up): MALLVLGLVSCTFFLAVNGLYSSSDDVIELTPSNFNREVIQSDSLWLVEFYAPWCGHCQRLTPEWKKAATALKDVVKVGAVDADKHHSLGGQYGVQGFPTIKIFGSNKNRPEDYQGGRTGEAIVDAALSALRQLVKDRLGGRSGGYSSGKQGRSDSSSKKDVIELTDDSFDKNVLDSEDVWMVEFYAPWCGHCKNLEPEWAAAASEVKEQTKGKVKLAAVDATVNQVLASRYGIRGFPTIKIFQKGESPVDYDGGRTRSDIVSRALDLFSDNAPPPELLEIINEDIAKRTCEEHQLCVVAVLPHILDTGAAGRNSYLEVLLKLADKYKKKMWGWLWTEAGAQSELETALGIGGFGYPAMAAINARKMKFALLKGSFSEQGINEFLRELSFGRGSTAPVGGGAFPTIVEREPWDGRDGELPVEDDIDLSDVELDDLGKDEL
ERAP1 HTS inh: human ERAP1 aminopeptidase inhibitors, primary screen, biochemical, single point, plate reader | recombinant ERAP1, Leu-AMC fluorescence, 60 min | AID 652197, 2013 | inhibition, % at 10.7 µM | 340,000 tested, 0.15% active;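 active = mean replicate inhibition of at least 30%, or all replicates individually reaching that 30% level; inactive = mean below 30% and not every replicate reaching it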
Large screens that a line does not name were inactive. Only a selection was taken, and hits are over-represented in it overall.

c1ccc(-c2cc3c(N4CCN(c5ncccn5)CC4)ncnc3s2)cc1	FGF22 binding 43.5
Fc1cccc(NC(=S)N2CCN(c3ccccn3)CC2)c1	none
Oc1ccccc1C=NNC(=S)Nc1ccc(F)cc1	none
COc1ccc(Cl)cc1NC(=S)N1CCN(C(=O)C2CCCO2)CC1 (configuration not stated)	none
O=C(/C=C/c1ccccc1)NCC(=O)N/N=C\c1cccnc1	none
Cc1ccc(-c2nnc(CSc3nnc(COc4ccccc4)n3-c3ccc(C)cc3)o2)cc1	none (no result: S100A4 inh HTS, FGF22 binding, ERp5 inh, ERAP1 HTS inh)
C[C@@H]1CCCCO[C@H](CN(C)S(=O)(=O)c2cn(C)cn2)[C@@H](C)CN([C@H](C)CO)C(=O)c2cc(NC(=O)Nc3cccc4ccccc34)ccc2O1	FGF22 binding 1.7 (no result: PDI turbidity)
COc1ccc(S(=O)(=O)NNC(=O)c2ccccc2-n2cccc2)cc1	FGF22 binding 43
COc1ccc(-c2ccccc2[C@@H]2[C@H](C#N)N(C(=O)C3CCC3)[C@H]2CO)cc1	none (no result: PDI turbidity)
COC(=O)c1ccccc1NC(=O)COC(=O)[C@H](C)NC(N)=O	FGF22 binding 44
COC(=O)c1ccc(CNCC(=O)Nc2ccc(C(=O)OC)cc2)cc1	FGF22 binding 43
C[C@@H]1CN([C@@H](C)CO)C(=O)c2cc(/C=C/c3ccccc3)cnc2O[C@H]1CN(C)S(=O)(=O)c1cccs1	S100A4 inh HTS 94 (no result: PDI turbidity)
C=CCc1cccc2cc(C(=O)NC3CCCCC3)c(=O)oc12	none (no result: S100A4 inh HTS, FGF22 binding, ERp5 inh, ERAP1 HTS inh)
Cc1ccc(S(=O)(=O)Nc2ccc3c(c2)C(=O)N([C@@H](C)CO)C[C@H](C)[C@@H](CN(C)S(=O)(=O)c2ccc(Cl)cc2)OCCCC[C@@H](C)O3)cc1	FGF22 binding 28 (no result: PDI turbidity, S100A4 inh HTS, ERp5 inh, ERAP1 HTS inh)
COc1ccc(Cc2nnc(SCC(=O)NC3(C#N)CCCCC3)n2N)cc1	ERp5 inh 25
CCOC(=O)c1cnc2c(cnn2C)c1Cl	FGF22 binding 43
O=C(CCS(=O)(=O)c1ccccc1)N(CCCN1CCOCC1)c1nc2ccccc2s1	PDI turbidity 38 (no result: FGF22 binding)
CC(C)c1ccc(NC(=S)Nc2ccc3cn[nH]c3c2)cc1	none
O=S(=O)(Nc1ccc(S(=O)(=O)N2CCCCCC2)cc1)c1cccs1	none
CC(C)NC(=O)N(C)C[C@@H]1Oc2ncc(-c3cc4ccccc4o3)cc2C(=O)N([C@H](C)CO)C[C@@H]1C	ERp5 inh 28 (no result: PDI turbidity)
Cc1ccccc1C1NC(=S)NC2=C1C(=O)CC(C)(C)C2 (configuration not stated)	FGF22 binding 43
CCOC(=O)C1CCN(S(=O)(=O)c2ccc(C)c(C(=O)NC3CCCCC3)c2)CC1	none
N#C/C(=C(/O)COc1ccccc1)c1nc2ccccc2s1	none
COc1ccc(-c2nn(-c3ccccc3)cc2N)cc1	FGF22 binding 44
Cc1cccc(NC(=O)/C(C#N)=C\c2ccc(C(=O)O)cc2)c1	none
O=C(N/N=C\c1ccccn1)c1ccccc1O	FGF22 binding 44
CO[C@@H](CN(C)S(=O)(=O)c1ccc(Cl)cc1)[C@@H](C)CN([C@@H](C)CO)S(=O)(=O)c1cccc(Cl)c1	none (no result: PDI turbidity)
CC(NC(=O)Nc1ccc(Cl)cc1)C1CCCO1 (configuration not stated)	FGF22 binding 42.9
C#CCCCCCCCCC(=O)NCCCC	FGF22 binding 43
C[C@@H]1CNC(=O)c2c(C(=O)NCC(=O)OC(C)(C)C)ncn21	FGF22 binding 43
Cc1ccc(NC(=O)CSc2nncn2-c2ccccn2)cc1Cl	none
CSS(=O)(=O)c1cccc2cccnc12	ERAP1 HTS inh 85
COc1cc(C(=O)Nc2nc3ccc(S(C)(=O)=O)cc3s2)cc(OC)c1C	none (no result: ERAP1 HTS inh)
O=S(=O)(Nc1cccc(S(=O)(=O)N2CCCC2)c1)c1ccccc1F	none
CCOC(=O)C(=O)NCC(c1ccco1)S(=O)(=O)c1cccs1 (configuration not stated)	none (no result: FGF22 binding)
O=C(/C=C/c1cccc([N+](=O)[O-])c1)Nc1cccc(NC(=O)c2cccs2)c1	FGF22 binding 1.7
COc1cccc(CN(C)CC(=O)Nc2ccccc2N2CCOCC2)c1OC	none
COc1ccccc1/C=C(/NC(=O)c1ccccc1)C(=O)NCCN1CCOCC1	FGF22 binding 44
Cc1ccc(S(=O)(=O)Nc2ccc3c(c2)C(=O)N([C@@H](C)CO)C[C@@H](C)[C@@H](CN(C)S(=O)(=O)c2cn(C)cn2)OCCCC[C@H](C)O3)cc1	none (no result: PDI turbidity)
Cc1c(NC(=O)c2ccc(N(C)S(=O)(=O)c3ccccc3)cc2)c(=O)n(-c2ccccc2)n1C	FGF22 binding 43
O=C1C=CC2(O[C@H](c3ccccc3)[C@@H](c3ccccc3)O2)[C@H](Sc2ccccc2O)C1	ERAP1 HTS inh 33
C/C=C(\C)C(=O)NCCN1C2=NC[C@H](Cc3ccc(O)cc3)N2C[C@H]1Cc1ccc(O)cc1	PDI turbidity 44.7
COc1ccc(OCCN2C(=O)NC(C)(c3ccc(C)cc3)C2=O)cc1 (configuration not stated)	none (no result: S100A4 inh HTS, FGF22 binding, ERp5 inh, ERAP1 HTS inh)
Cc1ccc(-c2ccc([C@H]3[C@@H](CO)N4CCCCN(C(=O)c5ccc(F)cc5)C[C@H]34)cc2)cc1	none (no result: PDI turbidity)
C[C@H]1CN([C@@H](C)CO)C(=O)c2cc(C#CCN(C)C)cnc2O[C@H]1CN(C)C(=O)c1cnccn1	none (no result: PDI turbidity)
COCCNC(=O)c1cc2cc(Br)cc(Br)c2oc1=O	none
COc1ccc(C(=O)Nc2ccc(C(F)(F)F)n(C)c2=O)cc1	FGF22 binding 44.0
CN1C(=O)CN(CCN2CC(=O)N(C)C(=O)C2)CC1=O	FGF22 binding 43
O=C(C[C@H]1C/C=C\C[C@H](NC(=O)OCC2c3ccccc3-c3ccccc32)C(=O)O[C@@H](c2ccccc2)CNC1=O)NCCO	none
COc1ccc(Nc2nc(NCc3ccco3)nc(N/N=C/c3ccc(O)cc3)n2)cc1	FGF22 binding 1.9
C/C=C/c1ccc2c(c1)O[C@H](CN(C)C(=O)Cc1ccccn1)[C@@H](C)CN([C@@H](C)CO)S2(=O)=O	none (no result: PDI turbidity)
Fc1ccc(C(CNC(=S)NC2CCCCC2)N2CCOCC2)cc1 (configuration not stated)	FGF22 binding 43
CC(OC(=O)c1ccco1)C(=O)NC1CCCC1 (configuration not stated)	none
CN(C)CCN(Cc1cc2cc3c(cc2[nH]c1=O)OCO3)C(=S)NCc1ccco1	FGF22 binding 43.4
O=C(Nc1ccccc1)Nc1cccc(C(F)(F)F)c1	FGF22 binding 44
NC(N)=N/N=C/c1ccccc1	none (no result: S100A4 inh HTS, FGF22 binding, ERp5 inh, ERAP1 HTS inh)
COc1cccc2cccc(/C=N/n3cnnc3)c12	FGF22 binding 42.9
CC(C)(C)c1cc(NC(=O)c2ccco2)no1	ERp5 inh 27.7
CC1(C)Oc2cc3oc(=O)ccc3c3c2C2C1CCC(C)(O3)C2O (configuration not stated)	none (no result: PDI turbidity)
COCCCn1c(C(=O)NCCN2CCOCC2)cc2c(=O)n3ccccc3nc21	ERAP1 HTS inh 42
Cn1nc(-c2ccccc2)cc1NC(=O)Nc1ccccc1F	none
COc1ccc(-c2coc3cc(O)cc(O)c3c2=O)cc1	FGF22 binding 2.2
COc1cc(CNCCN(C)C)c(Br)cc1OCC(=O)NCc1ccccc1	none (no result: S100A4 inh HTS, FGF22 binding, ERp5 inh, ERAP1 HTS inh)
